Converted amounts (≈) assume the structure as drawn. “Also recorded” adds a separate entry of the source.

The values below come from PMC12034291 (International Journal of Nanomedicine, 2025).

The subject of one series is U87 cells. Briefly: CCK-8 cytotoxicity assay, U87 cells. The class given is cell-based, human. Put shortly: (§1)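 CCK-8 viability assay in cells grown in high-glucose DMEM with 10% FBS at 37°C, 5% CO2. Peptide alone was tested at 0, 15, 30, 60 and 120 μg/mL in medium with 10% serum. Blank wells received medium only. Because the test material carries a fluorescent label, parallel wells without CCK-8 gave a D(450) background, which was subtracted. Viability (%) = (experimental − blank)/(control − blank) × 100. Three independent repeats, mean ± SD, t-test/one-way ANOVA.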
(Formazan colour is commonly taken as a measure of viable cells.)

For another series, the system named is FLT4 protein. Briefly: Surface plasmon resonance. The class given is binding. Conditions: TMVP1 10 mg/mL; FLT4 protein 0.6 mg/mL on CM5 chip. Put shortly:
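SPR on a […]. Recombinant FLT4 protein (0.6 mg/mL) was coupled directly to a CM5 chip as the solid phase. The peptide (10 mg/mL) was run as analyte in the mobile phase. The maximum binding response within 150 s was recorded in RU, where 1 RU = 1 pg/mm² surface change.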

The test system of series [1] is FLT4 protein (U87 and U373 cells). Briefly: Fluorescent peptide in vitro binding / colocalization with FLT4. The conditions noted are these: FAM-labeled TMVP1; confocal, green and red light brightness 110. Format: cell-based, human.
Another series has as its system HEB cells. Briefly: CCK-8 cytotoxicity assay, HEB cells. The class given is cell-based, human. Conditions: TMVP1 0, 15, 30, 60, 120 μg/mL, P>0.05. Put shortly:
as §1

The nature of series [2]: UV-visible spectrophotometry of TMVP1 coupling rate. Format: physicochemical. The conditions noted are these: FAM-labeled TMVP1. A digest of the protocol: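 Coupling efficiency of the FAM-labelled peptide to liposomes was measured by UV-visible absorbance at 456 nm, before and after coupling. Coupling rate = (absorbance decrease)/(absorbance before coupling) × 100%. Liposome-bound peptide concentration was estimated from this rate.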

The next series deals with FLT4. Conditions: cited from earlier work.
For series [3] the following is noted: cited from earlier work.
The conditions of series [4]: after combining with nanoprobes; cited from earlier work.

Turning to `Cn1nnc2c(C(N)=O)ncn2c1=O` [TMZ, Temozolomide, reference compound], the IC50 with U87 cells (Homo sapiens, U-87 MG, read-out: IC50 (cytotoxicity)) came out at 48.4 µg/mL (≈ 249 µM).
In the case of LARGR [TMVP1], the “binding affinity to FLT4 (in words)” value in the series with FLT4 protein is given as “strong binding affinity”. For the same compound, the “fluorescence intensity, U87 versus U373 cell line” value in series [1] is “the fluorescence intensity in the U87 cell line was higher than in the U373 cell line”. Also, the “cytotoxicity of peptide alone towards U87 cells” value with U87 cells (CCK-8, U87 cells, TMVP1 0, 15, 30, 60, 120 μg/mL, P>0.05) was “did not show significant cytotoxicity towards U87 cells; also recorded: no significant biological toxicity”. For the same compound, the “biological toxicity of peptide alone to HEB cells” value in the series with HEB cells was “no significant biological toxicity”. For the same compound, in series [2] (456 nm), the “absorbance after coupling TMVP1” value turned out to be 0.069 and the “absorbance before coupling TMVP1” value is 0.296. In addition, the TMVP1 coupling rate in series [2] (absorbance at 456 nm, (absorbance decrease before and after coupling)/(absorbance before coupling) × 100%) is on record as 76.68%. Besides, the “TMVP1 concentration (from coupling rate)” value in series [2] (estimated from coupling rate) is on record as “around 0.153 mg/mL”. Besides, the “binding speed to FLT4 versus traditional monoclonal antibodies” value with FLT4 is “faster binding speed”. For the same compound, the “immunogenicity versus traditional monoclonal antibodies” value in series [3] was “lower immunogenicity than traditional monoclonal antibodies”. The “biocompatibility and in vivo stability” value in series [4] is “good biocompatibility and in vivo stability”.

Broadly, the IC50 is the point on the concentration scale where inhibition reaches its midpoint.
